SMILES strings stand for the structures. A value given as a limit tells only on which side of the number the result lay.

In assay [1] the test system is Echinochloa crus-galli. As to the kind of experiment: Herbicidal activity against Echinochloa crus-galli (barnyard grass) assessed as growth inhibition at 37.5 g/ha postemergence treatment measured after 15 days by Greenhouse test. Type of assay: functional. The conditions noted are these: post-emergence, 360 h, read-out: GI. The gist of the method: (§1)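 Postemergence greenhouse pot test. About 20 seeds per pot, sown 1-3 cm deep in clay soil (pH 6.5, 1.6% organic matter). Plants grown at 15-30 °C and 50% relative humidity. Compounds were made up as 100 g/L emulsifiable concentrates in DMF with Tween-80, then diluted in water. Dicots were sprayed at the 2-leaf stage and monocots at the 1-leaf stage. Controls were untreated and solvent-treated. Injury was scored visually after 15 days, three replicates per treatment.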

Assay [2] has as its system Abutilon theophrasti. In words: Herbicidal activity against Abutilon theophrasti (velvetleaf) assessed as growth inhibition at 150 g/ha postemergence treatment measured after 15 days by Greenhouse test. Type of assay: functional. The conditions noted are these: post-emergence, 360 h, read-out: GI. The gist of the method: (§2)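 Test compounds were made up as 100 g/L emulsifiable concentrates (DMF solvent, Tween-80 emulsifier) and diluted with water. About 20 seeds were sown 1–3 cm deep in clay soil (pH 6.5, 1.6% organic matter) in 9.5 cm pots, kept at 15–30 °C and 50% RH. Postemergence spray was applied to dicots at the 2-leaf stage and monocots at the 1-leaf stage. Controls were untreated and solvent-treated. Injury was scored visually at 15 days, with three replicates.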

Assay [3] has as its system Abutilon theophrasti. As to the kind of experiment: Herbicidal activity against Abutilon theophrasti (velvetleaf) assessed as growth inhibition at 37.5 g/ha postemergence treatment measured after 15 days by Greenhouse test. The following applies: post-emergence, 360 h, read-out: GI. It counts as functional. The gist of the method:
as §1

The subject of assay [4] is Eclipta prostrata. As to the kind of experiment: Herbicidal activity against Eclipta prostrata assessed as growth inhibition at 75 g/ha postemergence treatment measured after 15 days by Greenhouse test. Type of assay: functional. The conditions noted are these: post-emergence, 360 h, read-out: GI. Put shortly: as §1
Assay [5] deals with Amaranthus retroflexus. As to the kind of experiment: Herbicidal activity against Amaranthus retroflexus assessed as growth inhibition at 37.5 g/ha postemergence treatment measured after 15 days by Greenhouse test. Type of assay: functional. The following applies: post-emergence, 360 h, read-out: GI. Put shortly:
as §1

Assay [6] deals with Amaranthus retroflexus. In words: Herbicidal activity against Amaranthus retroflexus assessed as growth inhibition at 75 g/ha postemergence treatment measured after 15 days by Greenhouse test. It counts as functional. The conditions noted are these: post-emergence, 360 h, read-out: GI. Put shortly:
as §1

Assay [7] deals with Brassica juncea. As to the kind of experiment: Herbicidal activity against Brassica juncea assessed as growth inhibition at 150 g/ha postemergence treatment measured after 15 days by Greenhouse test. The conditions noted are these: post-emergence, 360 h, read-out: GI. Type of assay: functional. Put shortly:
as §2

In assay [8] the test system is Setaria faberi. As to the kind of experiment: Herbicidal activity against Setaria faberi (Giant Foxtail) assessed as growth inhibition at 75 g/ha postemergence treatment measured after 15 days by Greenhouse test. It counts as functional. The conditions noted are these: post-emergence, 360 h, read-out: GI. Put shortly: as §1
For assay [9], the system named is Eclipta prostrata. As to the kind of experiment: Herbicidal activity against Eclipta prostrata assessed as growth inhibition at 37.5 g/ha postemergence treatment measured after 15 days by Greenhouse test. It counts as functional. The conditions noted are these: post-emergence, 360 h, read-out: GI. The gist of the method: as §1
The test system of assay [10] is Digitaria sanguinalis. As to the kind of experiment: Herbicidal activity against Digitaria sanguinalis (hairy crabgrass) assessed as growth inhibition at 150 g/ha postemergence treatment measured after 15 days by Greenhouse test. It counts as functional. The following applies: post-emergence, 360 h, read-out: GI. Put shortly: as §2
In assay [11] the test system is Brassica juncea. As to the kind of experiment: Herbicidal activity against Brassica juncea assessed as growth inhibition at 75 g/ha postemergence treatment measured after 15 days by Greenhouse test. It counts as functional. The conditions noted are these: post-emergence, 360 h, read-out: GI. Put shortly: as §1
Assay [12] deals with Echinochloa crus-galli. In words: Herbicidal activity against Echinochloa crus-galli (barnyard grass) assessed as growth inhibition at 150 g/ha postemergence treatment measured after 15 days by Greenhouse test. Type of assay: functional. The conditions noted are these: post-emergence, 360 h, read-out: GI. The gist of the method:
as §2

Assay [13] relates to Digitaria sanguinalis. In words: Herbicidal activity against Digitaria sanguinalis (hairy crabgrass) assessed as growth inhibition at 37.5 g/ha postemergence treatment measured after 15 days by Greenhouse test. Type of assay: functional. The following applies: post-emergence, 360 h, read-out: GI. The gist of the method:
as §1

Assay [14] has as its system Brassica juncea. In words: Herbicidal activity against Brassica juncea assessed as growth inhibition at 37.5 g/ha postemergence treatment measured after 15 days by Greenhouse test. Type of assay: functional. The conditions noted are these: post-emergence, 360 h, read-out: GI. Put shortly:
as §1

For assay [15], the system named is Abutilon theophrasti. As to the kind of experiment: Herbicidal activity against Abutilon theophrasti (velvetleaf) assessed as growth inhibition at 75 g/ha postemergence treatment measured after 15 days by Greenhouse test. Type of assay: functional. The following applies: post-emergence, 360 h, read-out: GI. Put shortly: as §1
The subject of assay [16] is Setaria faberi. In words: Herbicidal activity against Setaria faberi (Giant Foxtail) assessed as growth inhibition at 150 g/ha postemergence treatment measured after 15 days by Greenhouse test. The following applies: post-emergence, 360 h, read-out: GI. It counts as functional. The gist of the method: as §2
Assay [17] has as its system Echinochloa crus-galli. As to the kind of experiment: Herbicidal activity against Echinochloa crus-galli (barnyard grass) assessed as growth inhibition at 75 g/ha postemergence treatment measured after 15 days by Greenhouse test. The following applies: post-emergence, 360 h, read-out: GI. Type of assay: functional. Put shortly:
as §1

Assay [18] deals with Digitaria sanguinalis. As to the kind of experiment: Herbicidal activity against Digitaria sanguinalis (hairy crabgrass) assessed as growth inhibition at 75 g/ha postemergence treatment measured after 15 days by Greenhouse test. The conditions noted are these: post-emergence, 360 h, read-out: GI. Type of assay: functional. Put shortly: as §1
Assay [19] has as its system Eclipta prostrata. As to the kind of experiment: Herbicidal activity against Eclipta prostrata assessed as growth inhibition at 150 g/ha postemergence treatment measured after 15 days by Greenhouse test. The conditions noted are these: post-emergence, 360 h, read-out: GI. It counts as functional. Put shortly: as §2
The target in assay [20] is T1, Protoporphyrinogen oxidase (Homo sapiens) (UniProt P50336).
T1 sequence (whole entry): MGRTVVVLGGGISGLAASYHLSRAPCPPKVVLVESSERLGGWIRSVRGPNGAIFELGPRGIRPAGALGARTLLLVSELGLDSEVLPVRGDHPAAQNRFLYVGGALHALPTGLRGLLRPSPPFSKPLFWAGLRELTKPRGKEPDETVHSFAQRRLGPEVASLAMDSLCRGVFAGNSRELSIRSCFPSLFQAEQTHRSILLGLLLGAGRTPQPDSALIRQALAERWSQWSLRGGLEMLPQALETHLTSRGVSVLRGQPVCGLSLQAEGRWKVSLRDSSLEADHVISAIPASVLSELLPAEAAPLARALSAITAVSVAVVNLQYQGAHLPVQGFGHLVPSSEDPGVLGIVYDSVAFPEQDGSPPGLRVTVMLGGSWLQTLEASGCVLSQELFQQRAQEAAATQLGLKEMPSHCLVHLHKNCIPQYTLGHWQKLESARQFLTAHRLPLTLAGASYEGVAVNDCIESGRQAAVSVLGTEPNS
As to the kind of experiment: Inhibition of Homo sapiens (human) recombinant protoporphyrinogen oxidase by fluorescence detection.

Assay [21] concerns Amaranthus retroflexus. In words: Herbicidal activity against Amaranthus retroflexus assessed as growth inhibition at 150 g/ha postemergence treatment measured after 15 days by Greenhouse test. Type of assay: functional. The conditions noted are these: post-emergence, 360 h, read-out: GI. The gist of the method: as §2
In assay [22] the test system is Setaria faberi. In words: Herbicidal activity against Setaria faberi (Giant Foxtail) assessed as growth inhibition at 37.5 g/ha postemergence treatment measured after 15 days by Greenhouse test. Type of assay: functional. The following applies: post-emergence, 360 h, read-out: GI. The gist of the method:
as §1

In the case of `Cc1nn(-c2cc(NS(C)(=O)=O)c(Cl)cc2Cl)c(=O)n1C(F)F` [SULFENTRAZONE], the inhibition of growth at 37.5 g/ha came out at 50% in the assay on Echinochloa crus-galli [1]; 80% in the assay with Abutilon theophrasti [3]; 80% with Amaranthus retroflexus [5]; 80% in the assay on Eclipta prostrata [9]; 50% in the assay with Digitaria sanguinalis [13]; 60% in the assay on Brassica juncea [14]. For the same compound, the inhibition of growth at 37.5 g/ha in the assay on Setaria faberi [22] is less than 50%. The inhibition of growth at 150 g/ha was 80% in the assay on Abutilon theophrasti [2]; 80% with Brassica juncea [7]; 60% in the assay with Digitaria sanguinalis [10]; 60% with Echinochloa crus-galli [12]; less than 50% in the assay with Setaria faberi [16]; 80% in the assay on Eclipta prostrata [19]. Also, the inhibition of growth at 150 g/ha in the assay with Amaranthus retroflexus [21] came out at 80%. The inhibition of growth at 75 g/ha in the assay on Eclipta prostrata [4] was 80%; with Amaranthus retroflexus [6] it was 80%; in the assay with Setaria faberi [8], less than 50%; in the assay with Brassica juncea [11], 80%; in the assay with Abutilon theophrasti [15], 80%; in the assay with Echinochloa crus-galli [17], 50%. The inhibition of growth at 75 g/ha in the assay with Digitaria sanguinalis [18] was determined as 50%. The Ki (usually a measure of affinity in units of concentration, obtained from inhibition or displacement) in assay [20] came to 720 nM.
As for `COC(=O)CSc1nc2cc(N3C(=O)C4=C(CCCC4)C3=O)c(F)cc2s1`, the inhibition of growth at 37.5 g/ha with Echinochloa crus-galli [1] was less than 50%; in the assay with Abutilon theophrasti [3], 80%; in the assay with Amaranthus retroflexus [5] it was 80%; in the assay with Eclipta prostrata [9], 80%; with Digitaria sanguinalis [13] it was less than 50%; in the assay with Brassica juncea [14], 50%. For the same compound, in the assay with Setaria faberi [22], the inhibition of growth at 37.5 g/ha is less than 50%. The inhibition of growth at 75 g/ha with Eclipta prostrata [4] is 80%; with Amaranthus retroflexus [6] it was 80%; in the assay on Setaria faberi [8] it was less than 50%; with Brassica juncea [11] it was 50%; with Abutilon theophrasti [15], 80%; with Echinochloa crus-galli [17], 50%. For the same compound, the inhibition of growth at 75 g/ha in the assay on Digitaria sanguinalis [18] turned out to be 50%. For the same compound, the inhibition of growth at 150 g/ha was 80% with Brassica juncea [7]; 60% in the assay with Digitaria sanguinalis [10]; 60% with Echinochloa crus-galli [12]; 60% in the assay with Setaria faberi [16]; 80% in the assay with Eclipta prostrata [19]; 80% in the assay with Amaranthus retroflexus [21]. Further, the inhibition constant Ki in assay [20] worked out at 1220 nM.
